Experimental data: ChEMBL document CHEMBL4400513, “Aurone derivatives as promising antibacterial agents against resistant Gram-positive pathogens” (Eur J Med Chem, 2019)
Values after ≈ are worked out from the molar mass of the structure shown. Active and inactive are the calls of the source. No cut-off for these calls is given here.

How the values were obtained:
Bacillus subtilis = assay: Bactericidal activity against Nisin-resistant Bacillus subtilis in aerobic condition; assay type: functional, organism-based
Clostridium botulinum = assay: Antimicrobial activity against Clostridium botulinum after 18 to 24 hrs in anaerobic condition by two-fold serial dilutions method; assay type: functional
Helicobacter pylori = assay: Bactericidal activity against Helicobacter pylori in anaerobic condition; assay type: functional, organism-based
Outline: (§1)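 From the MIC plates, 10 µL from each well without growth was streaked onto agar suited to the organism and incubated under that organism's growth conditions. Colonies were then counted; MBC = lowest concentration allowing ≤1 colony, i.e. killing 99.9% of bacteria.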

Enterococcus faecalis = assay: Bactericidal activity against Enterococcus faecalis in anaerobic condition; assay type: functional, organism-based; outline: as §1
[1] = system: Streptococcus thermophilus; assay: Bactericidal activity against Streptococcus thermophilus in anaerobic condition; assay type: functional, organism-based
Outline: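 S. thermophilus grown in BHI and brought to log phase (OD600 ~0.6). It is diluted to ~10^5 bacteria/mL and exposed to two-fold serial dilutions (0–500 µM, 0.2% DMSO final) at 37 °C in an anaerobic cabinet for 18–24 h. MIC read by OD600 as the lowest concentration with no visible growth. The MBC is the concentration where ≤1 colony grew after streaking 10 µL of no-growth wells on agar. Triplicate.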

Acinetobacter baumannii [2] = assay: Antimicrobial activity against Acinetobacter baumannii after 18 to 24 hrs in aerobic condition by two-fold serial dilutions method; assay type: functional
Outline: (§2)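 Colonies grown overnight (~16 h) in Mueller-Hinton broth at 37 °C, 200 rpm, diluted 1/100 and grown to log phase (OD600 ~0.6), then diluted to ~10^5 bacteria/mL. Exposed to 0 to 500 µM in 1:2 series (0.2% DMSO final control), aerobic, 37 °C, 18–24 h. OD600 read; MIC = lowest concentration without visible growth; n = 3.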

Staphylococcus aureus = assay: Antimicrobial activity against methicillin-resistant Staphylococcus aureus after 18 to 24 hrs in aerobic condition by two-fold serial dilutions method; assay type: functional
Outline: (§3)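 Strains grown on LB at 37 °C aerobically, then in Mueller-Hinton broth overnight at 200 rpm and brought to log phase (OD600 ~0.6). About 10^5 bacteria/mL exposed to two-fold serial dilutions 0–500 µM, DMSO 0.2% final as control. Aerobic incubation at 37 °C for 18–24 h; OD600 read; MIC = lowest concentration inhibiting visible growth. n = 3.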

Citrobacter farmeri = assay: Bactericidal activity against Citrobacter farmeri in aerobic condition; assay type: functional, organism-based; outline: as §1
Klebsiella pneumoniae = assay: Bactericidal activity against Klebsiella pneumoniae in aerobic condition; assay type: functional, organism-based; outline: as §1
Arthrobacter gandavensis [3] = assay: Bactericidal activity against Arthrobacter gandavensis in aerobic condition; assay type: functional, organism-based; outline: as §1
Clostridium perfringens [4] = assay: Antimicrobial activity against Clostridium perfringens after 24 to 72 hrs in anaerobic condition by two-fold serial dilutions method; assay type: functional
Outline: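 C. perfringens grown in BHI at 37 °C anaerobically and brought to log phase (OD600 ~0.6). About 10^5 bacteria/mL with two-fold serial dilutions 0–500 µM, DMSO 0.2% final as control. Incubated 24 h at 37 °C in anaerobic cabinet; OD600 read; MIC = lowest concentration with no visible growth. Independent triplicate.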

Escherichia coli [5] = assay: Antimicrobial activity against Escherichia coli MRS after 18 to 24 hrs in aerobic condition by two-fold serial dilutions method; assay type: functional; outline: as §2
Acinetobacter baumannii [6] = assay: Antimicrobial activity against Acinetobacter baumannii MRS after 18 to 24 hrs in aerobic condition by two-fold serial dilutions method; assay type: functional; outline: as §2
Fusarium oxysporum = assay: Antifungal activity against Fusarium oxysporum after 2 to 5 days by two-fold serial dilutions method; assay type: functional
Outline: (§4)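 Broth two-fold serial dilution MIC, 0 to 500 µM (1:2 steps), from 200 mM DMSO stocks; 0.2% DMSO final as vehicle control. Inoculum about 10^5 cells/mL. Strains maintained on potato dextrose agar and in RPMI medium. Plates held at room temperature for 2 to 5 days, OD600 read; MIC = lowest concentration preventing visible growth; independent triplicate.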

Klebsiella variicola [7] = assay: Antimicrobial activity against Klebsiella variicola after 18 to 24 hrs in aerobic condition by two-fold serial dilutions method; assay type: functional; outline: as §2
Citrobacter rodentium = assay: Antimicrobial activity against Citrobacter rodentium after 18 to 24 hrs in aerobic condition by two-fold serial dilutions method; assay type: functional; outline: as §2
Aspergillus flavus [8] = assay: Antifungal activity against Aspergillus flavus after 2 to 5 days by two-fold serial dilutions method; assay type: functional; outline: as §4
Cutibacterium acnes = assay: Antimicrobial activity against Propionibacterium acnes after 18 to 24 hrs in aerobic condition by two-fold serial dilutions method; assay type: functional
Klebsiella variicola [9] = assay: Bactericidal activity against Klebsiella variicola in aerobic condition; assay type: functional, organism-based; outline: as §1
Aspergillus ochraceus [10] = assay: Antifungal activity against Aspergillus ochraceus after 2 to 5 days by two-fold serial dilutions method; assay type: functional; outline: as §4
Clostridium perfringens [11] = assay: Bactericidal activity against Clostridium perfringens in anaerobic condition; assay type: functional, organism-based
Fusarium verticillioides = assay: Antifungal activity against Fusarium verticillioides after 2 to 5 days by two-fold serial dilutions method; assay type: functional; outline: as §4
Penicillium verrucosum = assay: Antifungal activity against Penicillium verrucosum after 2 to 5 days by two-fold serial dilutions method; assay type: functional; outline: as §4
Arthrobacter gandavensis [12] = assay: Antimicrobial activity against Arthrobacter gandavensis after 18 to 24 hrs in aerobic condition by two-fold serial dilutions method; assay type: functional; outline: as §2
Escherichia coli [13] = assay: Antimicrobial activity against Escherichia coli after 18 to 24 hrs in aerobic condition by two-fold serial dilutions method; assay type: functional; outline: as §2
Clostridioides difficile = assay: Antimicrobial activity against Clostridium difficile after 18 to 24 hrs in anaerobic condition by two-fold serial dilutions method; assay type: functional
Outline: (§5)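 Precultures in BHI broth at 37 °C in an anaerobic cabinet, grown to log phase (OD600 ~0.6), then seeded at ~10^5 bacteria/mL. Two-fold dilutions from 0 to 500 µM, 0.2% DMSO final as control. Plates incubated anaerobically at 37 °C for 18–24 h, OD600 read; MIC = lowest concentration giving no visible growth; independent triplicate.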

Acinetobacter baumannii [14] = assay: Bactericidal activity against Acinetobacter baumannii MRS in aerobic condition; assay type: functional, organism-based; outline: as §1
Escherichia coli [15] = assay: Antimicrobial activity against Escherichia coli […] K88 after 18 to 24 hrs in aerobic condition by two-fold serial dilutions method; assay type: functional; outline: as §3
Salmonella enterica = assay: Antimicrobial activity against Salmonella enterica after 18 to 24 hrs in aerobic condition by two-fold serial dilutions method; assay type: functional; outline: as §2
Blautia producta = assay: Antimicrobial activity against Clostridium coccoides after 18 to 24 hrs in anaerobic condition by two-fold serial dilutions method; assay type: functional; outline: as §5
Aspergillus flavus [16] = assay: Fungicidal activity against Aspergillus flavus; assay type: functional, organism-based
Outline: (§6)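 Filamentous fungi grown on potato dextrose agar and tested in RPMI medium with two-fold serial dilutions (0–500 µM, 0.2% DMSO final). Plates held at room temperature for 2 to 5 days, then OD600 read; MIC taken as the lowest concentration with no visible growth. The fungicidal endpoint is ≤1 colony after streaking 10 µL of no-growth wells on agar. n = 3.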

Aspergillus niger = assay: Fungicidal activity against Aspergillus niger after 48 hrs; assay type: functional, organism-based
Outline: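 A. niger in RPMI medium, two-fold serial dilutions 0–500 µM (0.2% DMSO final). Incubation at 35 °C for 48 h; OD600 read, MIC as the lowest concentration with no visible growth. Killing concentration determined by streaking 10 µL from no-growth wells on agar, where ≤1 colony grew. Triplicate.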

Aspergillus ochraceus [17] = assay: Fungicidal activity against Aspergillus ochraceus; assay type: functional, organism-based; outline: as §6

Structure (SMILES)	Activity (Bacillus subtilis)	MIC (Clostridium botulinum)	Activity (Helicobacter pylori)	Activity (Enterococcus faecalis)	Activity [1]	MIC (Acinetobacter baumannii [2])	MIC (Staphylococcus aureus)	Activity (Citrobacter farmeri)	Activity (Klebsiella pneumoniae)	Activity (Arthrobacter gandavensis [3])	MIC (Clostridium perfringens [4])	MIC (Escherichia coli [5])	MIC (Acinetobacter baumannii [6])	MIC (Fusarium oxysporum)	MIC (Klebsiella variicola [7])	MIC (Citrobacter rodentium)	MIC (Aspergillus flavus [8])	MIC (Cutibacterium acnes)	Activity (Klebsiella variicola [9])	MIC (Aspergillus ochraceus [10])	other results
O=C1/C(=C/c2ccccc2)Oc2cc(O)cc(O)c21	Active	500 µM (≈ 127 µg/mL)	Active	Active	Active	> 500 µM	15.6 to 31.2 µM (≈ 3.97 to 7.95 µg/mL)	Active	Active	Active	7.8 µM (≈ 1.98 µg/mL)	> 500 µM	> 500 µM	> 500 µM	> 500 µM	> 500 µM	> 500 µM	31.2 µM (≈ 7.95 µg/mL)	Active	> 500 µM	Activity (Clostridium perfringens [11]): Active; MIC (Fusarium verticillioides): > 500 µM; MIC (Penicillium verrucosum): > 500 µM; MIC (Arthrobacter gandavensis [12]): 31.2 µM (≈ 7.95 µg/mL); MIC (Escherichia coli [13]): > 500 µM; MIC (Clostridioides difficile): 62.5 µM (≈ 15.9 µg/mL); Activity (Acinetobacter baumannii [14]): Active; MIC (Escherichia coli [15]): > 500 µM; MIC (Salmonella enterica): > 500 µM; MIC (Blautia producta): 500 µM (≈ 127 µg/mL); Activity (Aspergillus flavus [16]): Active; Activity (Aspergillus niger): Active; Activity (Aspergillus ochraceus [17]): Active
O=C1/C(=C/c2ccc(F)cc2)Oc2cc(O)cc(O)c21	Active	500 µM (≈ 136 µg/mL)	Active	Active	Active	> 500 µM	7.8 to 15.6 µM (≈ 2.12 to 4.25 µg/mL)	Active	Active	Active	31.2 to 62.5 µM (≈ 8.51 to 17 µg/mL)	> 500 µM	> 500 µM	> 500 µM	> 500 µM	> 500 µM	> 500 µM	31.2 µM (≈ 8.51 µg/mL)	Active	> 500 µM	Activity (Clostridium perfringens [11]): Active; MIC (Fusarium verticillioides): > 500 µM; MIC (Penicillium verrucosum): > 500 µM; MIC (Arthrobacter gandavensis [12]): 15.6 µM (≈ 4.25 µg/mL); MIC (Escherichia coli [13]): > 500 µM; MIC (Clostridioides difficile): 62.5 µM (≈ 17 µg/mL); Activity (Acinetobacter baumannii [14]): Active; MIC (Escherichia coli [15]): > 500 µM; MIC (Salmonella enterica): > 500 µM; MIC (Blautia producta): > 500 µM; Activity (Aspergillus flavus [16]): Active; Activity (Aspergillus niger): Active; Activity (Aspergillus ochraceus [17]): Active
COc1cc(/C=C2\Oc3cc(O)cc(O)c3C2=O)ccc1OCc1ccccc1	Active	62.5 µM (≈ 24.4 µg/mL)	Active	Active	Active	> 500 µM	15.6 µM (≈ 6.09 µg/mL)	Active	Active	Active	31.2 to 62.5 µM (≈ 12.2 to 24.4 µg/mL)	> 500 µM	> 500 µM	> 500 µM	> 500 µM	> 500 µM	> 500 µM	31.2 µM (≈ 12.2 µg/mL)	Active	> 500 µM	Activity (Clostridium perfringens [11]): Active; MIC (Fusarium verticillioides): > 500 µM; MIC (Penicillium verrucosum): > 500 µM; MIC (Arthrobacter gandavensis [12]): 31.2 µM (≈ 12.2 µg/mL); MIC (Escherichia coli [13]): > 500 µM; MIC (Clostridioides difficile): 31.2 µM (≈ 12.2 µg/mL); Activity (Acinetobacter baumannii [14]): Active; MIC (Escherichia coli [15]): > 500 µM; MIC (Salmonella enterica): > 500 µM; MIC (Blautia producta): 250 µM (≈ 97.6 µg/mL); Activity (Aspergillus flavus [16]): Active; Activity (Aspergillus niger): Active; Activity (Aspergillus ochraceus [17]): Active
